Measured values taken from ChEMBL document CHEMBL5036380, “New Highly Potent NLRP3 Inhibitors: Furanochalcone Velutone F Analogues” (ACS Med Chem Lett, 2022).
Activity calls are given as the source filed them. The rule behind the calls is not given here.

Legend:
[1] = test system: THP-1; assay: Antiinflammatory activity in human THP-1 cells assessed as inhibition of LPS/nigericin-induced IL-1beta secretion in LPS stimulation followed by pretreatment for 40 min before induced with nigericin for 40 min measured by western blot analysis; assay type: functional, cell-based; conditions: time 80.0 min
Outline: (§1)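 PMA-differentiated THP-1 cells were primed with LPS, exposed to graded compound doses for 40 min, then given nigericin for 40 min. Supernatants were immunoblotted for IL-1β and caspase-1. Cell extracts were immunoblotted for NLRP3, pro-IL-1β and pro-caspase-1.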

[2] = test system: THP-1; assay: Cytotoxicity against human THP-1 cells assessed as reduction in cell viability at 0.05 to 6.4 uM measured after 90 mins by CCK8 assay; assay type: cell-based; conditions: thp-1, 1.5 h, dose 0.05-6.4 µM
Outline: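 THP-1 cells preincubated with compound (0.05–6.4 μM) for 1.5 h; viability read by CCK8 assay.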

[3] = test system: THP-1; assay: Antiinflammatory activity in human THP-1 cells assessed as blockade of caspase 1 p20 in LPS stimulation followed by pretreatment for 40 min before induced with nigericin for 40 min measured by western blot analysis; assay type: functional, cell-based; conditions: time 80.0 min; outline: as §1
[4] = molecular target: NACHT, LRR and PYD domains-containing protein 3 (Homo sapiens) (UniProt Q96P20); assay: Inhibition of NLRP3 inflammasome activation in LPS/nigericin-treated human THP-1 cells assessed as blockade of […] caspase 1 p20 in LPS stimulation followed by pretreatment for 40 min before induced with nigericin for 40 min measured by western blot analysis; assay type: cell-based; conditions: time 80.0 min; outline: as §1
[5] = molecular target: NACHT, LRR and PYD domains-containing protein 3 (Homo sapiens) (UniProt Q96P20); assay: Inhibition of NLRP3 inflammasome activation in LPS/nigericin-treated human THP-1 cells assessed as LPS-induced IL-1beta secretion in LPS stimulation followed by pretreatment for 40 min before induced with nigericin for 40 min measured by western blot analysis; assay type: cell-based; conditions: time 80.0 min; outline: as §1
[6] = molecular target: T1, Interferon-inducible protein AIM2 (Homo sapiens) (UniProt O14862); assay: Inhibition of AIM2 inflammasome activation in LPS-induced human THP-1 cells at 3 to 5uM for 40 mins followed by […] stimulation for 6 h by ELISA; assay type: cell-based
T1 sequence (whole entry): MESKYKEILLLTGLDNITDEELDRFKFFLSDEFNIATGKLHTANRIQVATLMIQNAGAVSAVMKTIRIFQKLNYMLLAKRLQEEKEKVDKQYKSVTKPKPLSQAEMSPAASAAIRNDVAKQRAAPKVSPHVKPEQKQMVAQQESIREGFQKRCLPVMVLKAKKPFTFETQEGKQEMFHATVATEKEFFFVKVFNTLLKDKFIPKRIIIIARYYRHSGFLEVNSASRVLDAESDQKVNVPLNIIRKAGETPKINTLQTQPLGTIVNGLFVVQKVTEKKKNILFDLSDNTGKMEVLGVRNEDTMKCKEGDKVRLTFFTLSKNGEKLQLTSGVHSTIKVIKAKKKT

[7] = test system: THP-1; assay: Effect on NLRP3 expression in LPS-stimulated human THP-1 cells at 1 uM preincubated for 40 mins followed by LPS stimulation and measured after 3 hrs by Western blot analysis; assay type: functional, cell-based
Outline: (§2)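 THP-1 cells were given compound for 40 min, then primed with LPS for 3 h. Medium supernatant was analysed for TNF-α. Cell extracts were immunoblotted for pro-IL-1β and NLRP3.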

[8] = test system: THP-1; assay: Effect on IL-1beta expression in LPS-stimulated human THP-1 cells at 1 uM preincubated for 40 mins followed by LPS stimulation and measured after 3 hrs by Western blot analysis; assay type: functional, cell-based; conditions: time 220.0 min; outline: as §2
[9] = test system: THP-1; assay: Effect on TNFalpha expression in LPS-stimulated human THP-1 cells at 1 uM preincubated for 40 mins followed by LPS addition and measured after 3 hrs by Western blot analysis; assay type: functional, cell-based; conditions: time 220.0 min; outline: as §2
[10] = test system: THP-1; assay: Effect on TNFalpha expression in LPS-stimulated human THP-1 cells preincubated for 40 mins followed by LPS addition and measured after 3 hrs by Western blot analysis; assay type: functional, cell-based; conditions: time 220.0 min; outline: as §2
[11] = test system: THP-1; assay: Effect on ASC oligomerization in LPS/nigericin stimulated human THP-1 cells assessed as ASC specks in LPS stimulation for 3 hrs followed by pretreatment for 40 min before induced with nigericin for 40 min by ASC and DAPI staining based immunofluorescent microscopy; assay type: functional, cell-based; conditions: time 80.0 min
Outline: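 THP-1 cells were LPS-primed, treated with compound, then activated with nigericin. Endogenous ASC was visualized by immunofluorescence microscopy. The proportion of cells with ASC specks was counted, with NLRP3 KO THP-1 cells as comparison.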

[12] = molecular target: NACHT, LRR and PYD domains-containing protein 3 (Homo sapiens) (UniProt Q96P20); assay: Binding affinity to NLRP3 in LPS stimulated human THP-1cells assessed as prevention of pronase-mediated protein degradation at 0.01 to 1mM incubated 50 mins before pronase treatment by label-free DARTS assay
Outline: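 Drug affinity responsive target stability: THP-1 lysates were incubated with compound (0.01–1 mM), then digested with pronase. NLRP3 remaining was detected by immunoblot.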

[13] = molecular target: NACHT, LRR and PYD domains-containing protein 3 (Homo sapiens) (UniProt Q96P20); assay: Inhibition of NLRP3 in human THP-1cells assessed as increase in thermal stability at 100 uM by cellular thermal shift assay
[14] = AUC (0 to t) in Sprague-Dawley rat at 10 mg/kg, iv measured up to 24 hrs by LC-MS/MS analysis; assay type: ADME, organism-based; design: route intravenous, dose 10 mg/kg, time <=24; conditions: in vivo
Outline: (§3)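 Single doses given intravenously (10 mg/kg) or orally (10, 30, 90 mg/kg); plasma levels quantified by LC/MS/MS at multiple time points. Parameters reported as mean values: AUC0–t, CL, Cmax, T1/2, Tmax, and %F based on AUC.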

[15] = AUC (0 to t) in Sprague-Dawley rat at 10 mg/kg, po measured up to 24 hrs by LC-MS/MS analysis; assay type: ADME, organism-based; design: route oral, dose 10 mg/kg, time <=24; conditions: in vivo; outline: as §3
[16] = AUC (0 to t) in Sprague-Dawley rat at 30 mg/kg, po measured up to 24 hrs by LC-MS/MS analysis; assay type: ADME, organism-based; design: route oral, dose 30 mg/kg, time <=24; conditions: in vivo; outline: as §3
[17] = Cmax in Sprague-Dawley rat at 10 mg/kg, iv measured up to 24 hrs by LC-MS/MS analysis; assay type: ADME, organism-based; design: route intravenous, dose 10 mg/kg, time <=24; conditions: in vivo; outline: as §3
[18] = Cmax in Sprague-Dawley rat at 10 mg/kg, po measured up to 24 hrs by LC-MS/MS analysis; assay type: ADME, organism-based; design: route oral, dose 10 mg/kg, time <=24; conditions: in vivo; outline: as §3
[19] = Half life in Sprague-Dawley rat at 10 mg/kg, iv measured up to 24 hrs by LC-MS/MS analysis; assay type: ADME, organism-based; conditions: in vivo; outline: as §3
[20] = Half life in Sprague-Dawley rat at 90 mg/kg, po measured up to 24 hrs by LC-MS/MS analysis; assay type: ADME, organism-based; conditions: in vivo; outline: as §3
[21] = Tmax in Sprague-Dawley rat at 10 mg/kg, iv measured up to 24 hrs by LC-MS/MS analysis; assay type: ADME, organism-based; conditions: in vivo; outline: as §3
[22] = Tmax in Sprague-Dawley rat at 10 mg/kg, po measured up to 24 hrs by LC-MS/MS analysis; assay type: ADME, organism-based; conditions: in vivo; outline: as §3
[23] = Tmax in Sprague-Dawley rat at 30 mg/kg, po measured up to 24 hrs by LC-MS/MS analysis; assay type: ADME, organism-based; conditions: in vivo; outline: as §3
[24] = Tmax in Sprague-Dawley rat at 90 mg/kg, po measured up to 24 hrs by LC-MS/MS analysis; assay type: ADME, organism-based; conditions: in vivo; outline: as §3
[25] = Oral bioavailability in Sprague-Dawley rat at 10 mg/kg measured up to 24 hrs by LC-MS/MS analysis; assay type: ADME, organism-based; conditions: in vivo; outline: as §3
[26] = Oral bioavailability in Sprague-Dawley rat at 90 mg/kg measured up to 24 hrs by LC-MS/MS analysis; assay type: ADME, organism-based; conditions: in vivo; outline: as §3

Chain of NACHT, LRR and PYD domains-containing protein 3 (Homo sapiens) (Q96P20 whole entry, the tested form may be a part): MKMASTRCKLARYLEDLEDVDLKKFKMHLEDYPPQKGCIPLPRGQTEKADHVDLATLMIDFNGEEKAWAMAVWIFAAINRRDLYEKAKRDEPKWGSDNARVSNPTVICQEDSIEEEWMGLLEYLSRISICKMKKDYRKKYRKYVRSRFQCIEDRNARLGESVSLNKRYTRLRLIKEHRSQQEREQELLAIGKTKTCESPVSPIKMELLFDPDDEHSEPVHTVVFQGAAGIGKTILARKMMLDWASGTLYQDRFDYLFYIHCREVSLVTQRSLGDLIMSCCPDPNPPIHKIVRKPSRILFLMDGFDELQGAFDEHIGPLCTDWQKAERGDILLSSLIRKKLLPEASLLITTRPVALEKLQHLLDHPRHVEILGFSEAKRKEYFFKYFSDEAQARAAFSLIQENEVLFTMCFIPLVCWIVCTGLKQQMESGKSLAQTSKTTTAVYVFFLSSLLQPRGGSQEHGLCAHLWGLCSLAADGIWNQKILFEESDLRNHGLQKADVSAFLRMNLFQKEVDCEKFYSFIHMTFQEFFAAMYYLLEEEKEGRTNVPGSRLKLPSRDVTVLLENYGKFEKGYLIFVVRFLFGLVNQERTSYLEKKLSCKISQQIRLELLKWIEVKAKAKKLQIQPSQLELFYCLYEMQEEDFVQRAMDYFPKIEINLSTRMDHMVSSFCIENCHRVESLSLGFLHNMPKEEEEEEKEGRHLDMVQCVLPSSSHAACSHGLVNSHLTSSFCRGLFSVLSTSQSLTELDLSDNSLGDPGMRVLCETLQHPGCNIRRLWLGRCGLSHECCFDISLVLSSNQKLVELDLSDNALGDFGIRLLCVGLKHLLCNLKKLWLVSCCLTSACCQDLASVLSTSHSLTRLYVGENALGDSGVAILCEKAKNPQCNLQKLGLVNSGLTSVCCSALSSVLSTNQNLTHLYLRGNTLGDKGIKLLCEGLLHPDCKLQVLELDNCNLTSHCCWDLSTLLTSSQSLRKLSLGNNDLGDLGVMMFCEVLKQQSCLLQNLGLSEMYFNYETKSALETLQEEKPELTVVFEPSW

COc1cc(/C=C/C(=O)c2ccc(F)cc2)c(OC)cc1Br
Activity [1]: Dose-Dependent Effect
Activity [2]: Non-Toxic
Activity [3]: Dose-Dependent Effect
inhibition [4]: inactive
inhibition [5]: inactive
inhibition [6]: Dose-Dependent Effect
Activity [7]: inactive
Activity [8]: inactive
Activity [9]: inactive
Activity [10]: inactive
Activity [11]: Active
Activity [12]: Dose-Dependent Effect
inhibition [13]: Active
AUC(0-t) at 24 h [14]: 106 ng·h/mL
AUCt [15]: 14.6 ng·h/mL
AUC(0-t) at 24 h [16]: 15.8 ng·h/mL
Cmax [17]: 82 ng/mL
Cmax [18]: 3.35 ng/mL
half-life [19]: 3.13 h
half-life [20]: 6.08 h
Tmax [21]: 6.6 min
Tmax [22]: 2.11 h
Tmax [23]: 1.26 h
Tmax [24]: 4.21 h
bioavailability [25]: 13.8%
bioavailability [26]: 2.47%
